According to ChEMBL document CHEMBL4680153, “New Spisulosine Derivative promotes robust autophagic response to cancer cells” (Eur J Med Chem, 2020):
pIC50: −log10 of the molar value. Calls of active or inactive are those of the source. The calls are words filed in the database; no cut-off is given here.

Experiments:
DLD-1 [1] = experiment: Induction of apoptosis in human DLD-1 cells assessed as early apoptotic cells at 7.5 uM incubated for 18 hrs by Annexin V-FITC and propidium iodide staining based flow cytometry analysis (reference value: 4.95 %); format: functional
COLO 205 = experiment: Antiproliferative activity against human COLO 205 cells assessed as reduction in cell growth incubated for 48 hrs by SRB assay; format: functional, cell-based; conditions: COLO 205, 48 h
Method in brief: (§1)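 Colon cancer lines and CCD-18Co normal colon fibroblasts, early passage, plated at 40% confluency and incubated overnight. They were then treated with varying concentrations for 48 h. The SRB read-out was absorbance at 510 nm, and IC50 was taken as the half-maximal proliferation-inhibitory concentration.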

DLD-1 [2] = experiment: Induction of autophagy in human DLD-1 cells assessed as increase in Atg3 expression at 10 uM measured upto 6 hrs by Western blot analysis; format: functional, cell-based; conditions: time hrs <=6
Method in brief: (§2)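 DLD-1 cells were treated with 10 μM compound or vehicle for the indicated times. Equal protein from NP-40 lysates was run on 15% SDS-PAGE and transferred to PVDF. Immunoblots for Beclin-1, Atg3, Atg5 and Atg7 were developed by chemiluminescence.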

DLD-1 [3] = experiment: Induction of autophagy in human DLD-1 cells assessed as vacuole formation at 5 uM measured upto 6 hrs by TEM analysis; format: functional, cell-based; conditions: time hrs <=6
Method in brief: (§3)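 DLD-1 cells were treated at 5 μM for 6 h, fixed in 2.5% glutaraldehyde in phosphate buffer (pH 7.4) and post-fixed in 1% OsO4. Samples were dehydrated through ethanol and embedded in Spurr resin, and ultrathin sections were stained with uranyl acetate and lead citrate. Sections were viewed by TEM at 80 kV, with at least 200 cells per set across 4 grids.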

DLD-1 [4] = experiment: Antiproliferative activity against human DLD-1 cells assessed as reduction in cell growth at 10 uM incubated for 48 hrs by SRB assay relative to control; format: functional
Method in brief: (§4)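 Early-passage cells plated at 40% confluency and left overnight, then exposed to 10 μM compound for 48 h. Growth was measured by sulforhodamine B staining, with absorbance at 510 nm. Percent growth inhibition was calculated against untreated cells.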

DLD-1 [5] = experiment: Antiproliferative activity against human DLD-1 cells assessed as reduction in cell growth incubated for 48 hrs by SRB assay; format: functional, cell-based; conditions: DLD-1, 48 h; method in brief: as §1
MCF7 = experiment: Antiproliferative activity against human MCF7 cells assessed as reduction in cell growth at 10 uM incubated for 48 hrs by SRB assay relative to control; format: functional; method in brief: as §4
SW-620 = experiment: Antiproliferative activity against human SW-620 cells assessed as reduction in cell growth incubated for 48 hrs by SRB assay; format: functional, cell-based; conditions: SW-620, 48 h; method in brief: as §1
DLD-1 [6] = experiment: Induction of autophagy in human DLD-1 cells assessed as vacuole formation at 7.5 uM incubated for 24 hrs by phase contrast microscopic analysis; format: functional, cell-based
Method in brief: (§5)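 DLD-1 cells received vehicle, 7.5 μM compound alone, or compound plus 100 nM bafilomycin A1 pretreatment for 24 h. Cells were then examined by phase-contrast microscopy.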

DLD-1 [7] = experiment: Induction of apoptosis in human DLD-1 cells assessed as late apoptotic cells at 7.5 uM incubated for 18 hrs by Annexin V-FITC and propidium iodide staining based flow cytometry analysis (reference value: 5.7 %); format: functional
HT-29 [8] = experiment: Antiproliferative activity against human HT-29 cells assessed as reduction in cell growth at 10 uM incubated for 48 hrs by SRB assay relative to control; format: functional; method in brief: as §4
DLD-1 [9] = experiment: Induction of autophagy in human DLD-1 cells assessed as vacuole formation at 7.5 uM incubated for 24 hrs in presence of Bafilomycin-A1 by phase contrast microscopic analysis; format: functional, cell-based; method in brief: as §5
DLD-1 [10] = experiment: Induction of autophagy in human DLD-1 cells assessed as increase in LC-3 punta formation at 1 to 5 uM incubated for 6 hrs by based confocal microscopy; format: functional, cell-based; conditions: dose 1-5 µM
Method in brief: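 DLD-1 cells were grown overnight on coverslips and treated with vehicle or compound for 6 h. They were fixed in 4% paraformaldehyde, permeabilized with 0.1% Triton X-100 and blocked in 2% BSA. Primary antibody was applied overnight at 4°C, then fluorescent secondary for 2 h with a DAPI counterstain. LC3 puncta were imaged by confocal microscopy with a 63× oil objective.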

DLD-1 [11] = experiment: Induction of autophagy in human DLD-1 cells assessed as mitochondrial damage at 5 uM measured upto 6 hrs by TEM analysis; format: functional, cell-based; conditions: time hrs <=6; method in brief: as §3
DLD-1 [12] = experiment: Induction of autophagy in human DLD-1 cells assessed as reduction in cell viability at 7.5 uM incubated for 24 hrs by crystal violet staining based phase contrast microscopic analysis; format: functional
DLD-1 [13] = experiment: Induction of apoptosis in human DLD-1 cells assessed as increase in PARP cleavage at 5 to 7.5 uM by Western blot analysis; format: functional, cell-based; conditions: dose 5-7.5 µM
Method in brief: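 DLD-1 cells were treated at 7.5 μM for 18 h and lysed in NP-40 buffer containing protease and phosphatase inhibitors. Protein was quantified by BCA, and equal amounts were run on 15% SDS-PAGE and transferred to PVDF. Cleaved PARP was probed and detected by enhanced chemiluminescence.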

DLD-1 [14] = experiment: Induction of apoptosis in human DLD-1 cells assessed as viable cells at 7.5 uM incubated for 18 hrs by Annexin V-FITC and propidium iodide staining based flow cytometry analysis (reference value: 85.2 %); format: functional; conditions: read-out: Activity
HT-29 [15] = experiment: Antiproliferative activity against human HT-29 cells assessed as reduction in cell growth incubated for 48 hrs by SRB assay; format: functional, cell-based; conditions: HT-29, 48 h; method in brief: as §1
DLD-1 [16] = experiment: Induction of autophagy in human DLD-1 cells assessed as increase in LC3B-I to LC3B-II conversion at 7.5 uM incubated for 18 hrs by Western blot analysis; format: functional, cell-based
Method in brief: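 Vehicle or 7.5 μM compound was applied to DLD-1 cells for 18 h. Cells were lysed in NP-40 with inhibitors and equal protein was resolved on 15% SDS-PAGE and blotted to PVDF. Blots were probed for LC3A/B, with GAPDH as reference, and detected by ECL.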

DLD-1 [17] = experiment: Induction of autophagy in human DLD-1 cells assessed as nuclear damage at 5 uM measured upto 6 hrs by TEM analysis; format: functional, cell-based; conditions: time hrs <=6; method in brief: as §3
DLD-1 [18] = experiment: Induction of vacuole formation in human DLD-1 cells assessed as increase in cellular granularity at 7.5 uM incubated for 18 hrs by FACS analysis; format: functional, cell-based
Method in brief: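 DLD-1 cells were given vehicle or 7.5 μM compound for 18 h. Cell size (forward scatter) and granularity (side scatter) were then read by flow cytometry.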

A549 = experiment: Antiproliferative activity against human A549 cells assessed as reduction in cell growth at 10 uM incubated for 48 hrs by SRB assay relative to control; format: functional; method in brief: as §4
CCD-18Co = experiment: Antiproliferative activity against human CCD-18Co cells assessed as reduction in cell growth incubated for 48 hrs by SRB assay; format: cell-based; method in brief: as §1
DLD-1 [19] = experiment: Induction of autophagy in human DLD-1 cells assessed as increase in Beclin expression at 10 uM measured upto 6 hrs by Western blot analysis; format: functional, cell-based; conditions: time hrs <=6; method in brief: as §2
DLD-1 [20] = experiment: Induction of autophagy in human DLD-1 cells assessed as increase in Atg7 expression at 10 uM measured upto 6 hrs by Western blot analysis; format: functional, cell-based; conditions: time hrs <=6; method in brief: as §2
DLD-1 [21] = experiment: Induction of apoptosis in human DLD-1 cells assessed as necrotic cells at 7.5 uM incubated for 18 hrs by Annexin V-FITC and propidium iodide staining based flow cytometry analysis (reference value: 4.1 %); format: functional
SW48 = experiment: Antiproliferative activity against human SW48 cells assessed as reduction in cell growth incubated for 48 hrs by SRB assay; format: functional, cell-based; conditions: SW48, 48 h; method in brief: as §1
MDA-MB-231 = experiment: Antiproliferative activity against human MDA-MB-231 cells assessed as reduction in cell growth at 10 uM incubated for 48 hrs by SRB assay relative to control; format: functional; method in brief: as §4
DLD-1 [22] = experiment: Induction of autophagy in human DLD-1 cells assessed as vacuole formation at 7.5 uM incubated for 20 hrs by MDC staining based confocal microscopy; format: functional, cell-based
Method in brief: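 DLD-1 cells were incubated with drug for 20 h and then labeled with monodansylcadaverine in PBS for 20 min at 37°C in the dark. After washing, cells were imaged at once by confocal microscopy (excitation 390 nm, emission 460 nm).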

DLD-1 [23] = experiment: Induction of autophagy in human DLD-1 cells assessed as increase in Atg5 expression at 10 uM measured upto 6 hrs by Western blot analysis; format: functional, cell-based; conditions: time hrs <=6; method in brief: as §2
NCI-H358 = experiment: Antiproliferative activity against human NCI-H358 cells assessed as reduction in cell growth at 10 uM incubated for 48 hrs by SRB assay relative to control; format: functional; method in brief: as §4
DLD-1 [24] = experiment: Induction of autophagy in human DLD-1 cells assessed as reduction in cell viability at 7.5 uM incubated for 24 hrs in presence of Bafilomycin-A1 by crystal violet staining based phase contrast microscopic analysis; format: functional
LoVo = experiment: Antiproliferative activity against human LoVo cells assessed as reduction in cell growth incubated for 48 hrs by SRB assay; format: functional, cell-based; method in brief: as §1
HL-60 = experiment: Cytotoxicity against human HL-60 cell; format: functional, cell-based
PC-3 = experiment: Cytotoxicity against human PC-3 cells assessed as reduction in cell viability incubated for 48 hrs by MTT assay; format: functional, cell-based; conditions: PC-3, 48 h
HCT-116 = experiment: Cytotoxicity against human HCT-116 cell; format: functional, cell-based
LNCaP = experiment: Cytotoxicity against human LNCaP cells assessed as reduction in cell viability incubated for 48 hrs by MTT assay; format: functional, cell-based
KB = experiment: Cytotoxicity against human KB cell; format: functional, cell-based

CCCCCCCCCCCCCC[C@H](O)[C@@H](N)Cc1ccc(OC)cc1
Activity (DLD-1 [1]): 0.46% | pIC50 (COLO 205): 5.69 | Activity (DLD-1 [2]): Active | Activity (DLD-1 [3]): Active | inhibition at 10 µM (DLD-1 [4]): 97.3% | pIC50 (DLD-1 [5]): 5.35 | inhibition at 10 µM (MCF7): 89.3% | pIC50 (SW-620): 5.73 | Activity (DLD-1 [6]): Active | Activity (DLD-1 [7]): 0.8% | inhibition at 10 µM (HT-29 [8]): 97.7% | Activity (DLD-1 [9]): inactive | Activity (DLD-1 [10]): Active | Activity (DLD-1 [11]): inactive | Activity (DLD-1 [12]): Active | Activity (DLD-1 [13]): inactive | viability at 7.5 µM (DLD-1 [14]): 93.6% | pIC50 (HT-29 [15]): 5.38 | Activity (DLD-1 [16]): Active | Activity (DLD-1 [17]): inactive | Activity (DLD-1 [18]): Active | inhibition at 10 µM (A549): 94.8% | pIC50 (CCD-18Co): < 5.00 | Activity (DLD-1 [19]): Active | Activity (DLD-1 [20]): Active | Activity (DLD-1 [21]): 5% | pIC50 (SW48): 5.50 | inhibition at 10 µM (MDA-MB-231): 96.8% | Activity (DLD-1 [22]): Active | Activity (DLD-1 [23]): Active | inhibition at 10 µM (NCI-H358): 90.4% | Activity (DLD-1 [24]): inactive | pIC50 (LoVo): 5.48

CCCCCCCCCCCCCCC[C@@H](O)[C@H](C)N
Activity (DLD-1 [1]): 14.2% | pIC50 (HL-60): 7.00 | pIC50 (PC-3): 6.00 | pIC50 (HCT-116): 7.00 | Activity (DLD-1 [7]): 3.4% | pIC50 (LNCaP): 6.00 | Activity (DLD-1 [13]): Active | viability at 7.5 µM (DLD-1 [14]): 78% | pIC50 (KB): 7.00 | Activity (DLD-1 [21]): 4.2% | Activity (DLD-1 [24]): Active

CCCCCCCCCCCCCC[C@H](OCOC)[C@H](CO[Si](c1ccccc1)(c1ccccc1)C(C)(C)C)NC(=O)OC(C)(C)C
inhibition at 10 µM (DLD-1 [4]): -14.6% | inhibition at 10 µM (MCF7): -7.95% | inhibition at 10 µM (HT-29 [8]): -18.8% | inhibition at 10 µM (A549): 15.1% | inhibition at 10 µM (MDA-MB-231): -28% | inhibition at 10 µM (NCI-H358): -2.89%

CCCCCCCCCCCCCC[C@H](O)[C@H](CN(CCCC)CCCC)NC(=O)OC(C)(C)C
inhibition at 10 µM (DLD-1 [4]): 23.4% | inhibition at 10 µM (MCF7): 21.5% | inhibition at 10 µM (HT-29 [8]): 9.83% | inhibition at 10 µM (A549): 30% | inhibition at 10 µM (MDA-MB-231): -9.61% | inhibition at 10 µM (NCI-H358): 9.4%
